High-throughput results from PubChem BioAssay.
A selection: hits, their analogues and other compounds. The true share with any hit is near 2.3%.
TRPC4 agonist: TRPC4 (mouse) channel activation | Q9QUQ5 | HEK293 TRPC4beta/mu-opioid, Fluo4 calcium fluorescence; stronger effect = higher value | B-score at 10 µM | 310,000 tested, 0.49% active;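 active means B-score above 5 SD of library B-scores, and initial fluorescence ratio not above library mean plus 5 SD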;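 further: positive B-score marks a calcium rise read as TRPC4 activation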
Target sequence (Q9QUQ5 whole entry, looked up): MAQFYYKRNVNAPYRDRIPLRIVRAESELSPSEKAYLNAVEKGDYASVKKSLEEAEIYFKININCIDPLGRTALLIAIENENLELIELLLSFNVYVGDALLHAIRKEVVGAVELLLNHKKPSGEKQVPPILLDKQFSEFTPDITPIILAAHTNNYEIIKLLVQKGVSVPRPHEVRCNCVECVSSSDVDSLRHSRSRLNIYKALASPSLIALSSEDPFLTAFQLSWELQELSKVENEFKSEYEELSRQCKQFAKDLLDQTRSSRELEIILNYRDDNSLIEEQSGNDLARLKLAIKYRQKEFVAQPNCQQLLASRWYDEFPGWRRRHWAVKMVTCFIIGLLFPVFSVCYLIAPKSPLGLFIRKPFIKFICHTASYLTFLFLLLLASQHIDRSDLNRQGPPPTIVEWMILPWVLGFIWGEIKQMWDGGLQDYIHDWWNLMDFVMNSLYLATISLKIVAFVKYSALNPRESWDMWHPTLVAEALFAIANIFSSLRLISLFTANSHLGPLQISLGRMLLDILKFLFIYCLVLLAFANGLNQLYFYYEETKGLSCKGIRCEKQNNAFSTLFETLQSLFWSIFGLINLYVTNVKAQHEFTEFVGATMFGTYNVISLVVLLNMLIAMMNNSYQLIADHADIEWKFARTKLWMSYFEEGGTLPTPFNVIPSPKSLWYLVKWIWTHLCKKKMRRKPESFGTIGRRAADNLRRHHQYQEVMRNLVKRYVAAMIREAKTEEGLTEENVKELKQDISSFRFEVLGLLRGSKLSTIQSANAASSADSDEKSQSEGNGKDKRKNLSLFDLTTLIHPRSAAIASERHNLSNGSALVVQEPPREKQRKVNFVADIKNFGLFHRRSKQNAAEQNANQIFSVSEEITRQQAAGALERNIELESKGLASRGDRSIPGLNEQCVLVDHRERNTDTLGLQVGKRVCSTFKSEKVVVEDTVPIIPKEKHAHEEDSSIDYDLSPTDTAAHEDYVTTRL
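Assay system: HEK293 cells stably co-expressing mouse TRPC4beta and mu-opioid receptor / Timing: Fluo4 dye loading 45 min at room temperature, 110 s recording / Signal: Fluo4 calcium-sensitive dye fluorescence, kinetic, 1 Hz baseline / Read-out: integrated baseline-normalised fluorescence ratio, converted to per-well B score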
TRPC4 block: inhibitors of mouse TRPC4 channel. HEK293 TRPC4beta/mu-opioid, DAMGO-evoked Fluo4 calcium flux; stronger effect = lower value. B-score at 10 µM. 300,000 tested, 0.39% active. AID 2247;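 active means B-score over 3 SD under the library average, no early fluorescence shift, positive overall ratio signal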
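Assay system – HEK293 line stably carrying TRPC4beta and mu-opioid receptor · Doses – single dose · Detection – Fluo4 calcium-dye fluorescence, kinetic read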
TRPC4 PAM: allosterically enhances the mouse TRPC4 cation channel | Q9QUQ5 | HEK293 TRPC4beta/mu-opioid, DAMGO EC20, Fluo-4 Ca2+ flux; stronger effect = higher value | B-score at 10 µM | 310,000 tested, 0.42% active;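 active means B-score of calcium response area above 5 SD of library B-scores, with initial fluorescence ratio within 5 SD of library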;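 further: B-score of integrated fluorescence ratio over time as area under calcium response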
TRPC6 act: mouse TRPC6 channel activation; Q61143; HEK293-TRPC6 membrane potential dye fluorescence; stronger effect = higher value; B-score at 10 µM; 310,000 tested, 0.13% active; AID 2550;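 active means B-score of the integrated fluorescence ratio above library mean plus 3 SD, and starting fluorescence ratio within library mean plus 5 SD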;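 further: higher score means more depolarization so channel activation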
TRPC6 inhibitor: mouse TRPC6 channel inhibition; Q61143; AID 2553; B-score at 10 µM; HEK293-TRPC6, membrane potential dye, ACh-evoked depolarization; stronger effect = lower value; 310,000 tested, 1.1% active;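 active means B-score under library mean minus 3 SD, initial fluorescence not abnormally high, positive integrated signal ratio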;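 further: B-score derived from integrated fluorescence ratio over the kinetic read; more negative B-score means stronger inhibition of depolarization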
TRPC4 sel inh 2: second selectivity test of TRPC6 inhibitors: effect on mouse TRPC4; inhibition, % at 10 µM; shares compounds with TRPC6 inhibitor; HEK293 TRPC4/MOR, membrane potential dye fluorescence; channel activated by saturating DAMGO dose; 920 tested, 42% active;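 active means compounds whose fluorescence signal differed from control wells by over 3 SD, either direction, in both duplicate plates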
TRPC4 spec: selectivity of TRPC6 inhibitors: effect on mouse TRPC4; 920 tested, 61% active; shares compounds with TRPC6 inhibitor; AID 2777; HEK293 TRPC4/mu-opioid, membrane potential fluorescence; activity change, negative = inhibition, % at 10 µM;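 active means rise or fall in signal beyond 3 SD of buffer-only wells in both replicate plates, either sign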;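 further: integrated kinetic ratio of fluorescence range over baseline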
HEK293 MPD ctr 2-1: second counter-screen for TRPC6 inhibitors: parental HEK293 cells; shares compounds with TRPC6 inhibitor; parental HEK293 membrane potential dye fluorescence; maximal acetylcholine challenge after compound addition; signal change vs control, % at 10 µM; 920 tested, 31% active;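 active means membrane potential signal moving either way by over 3 SD of the maximum-effect control, in both duplicate plates, meaning non-specific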
HEK293 MPD ctr-1: counter-screen for TRPC6 inhibitors: effect in parental HEK293 cells; shares compounds with TRPC6 inhibitor; parental HEK293 membrane potential dye fluorescence; membrane potential signal change, % at 10 µM; 920 tested, 60% active;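 active means membrane potential signal shifting up or down by more than 3 SD of buffer-only wells, on both duplicate plates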
HEK293 MPD ctr-2: checks TRPC6 modulator effects in parental HEK293 cells; shares compounds with TRPC6 inhibitor; membrane potential dye fluorescence; membrane potential signal change, % at 10 µM; 2,400 tested, 51% active;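 active means membrane potential signal moves up or down beyond 5 SD from buffer-only wells, on both duplicate plates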
HEK293 MPD ctr 2-2: second counter-screen for TRPC6 modulators: effect in parental HEK293 cells. 2,400 tested, 14% active. inhibition, % at 10 µM. shares compounds with TRPC6 inhibitor. AID 488926. membrane potential dye fluorescence; after compound, maximal acetylcholine stimulation;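 active means membrane potential signal drops by more than 5 SD from the mean control signal, in both duplicate plates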;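 further: plate controls were acetylcholine ECmax control wells for no effect and buffer only wells for full effect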
TRPC4 ctr mod: tests whether TRPC6 modulators also affect mouse TRPC4. shares compounds with TRPC6 inhibitor. HEK293 TRPC4/mu-opioid, membrane potential fluorescence. percent change from control (negative = decrease, positive = increase), % at 10 µM. 2,400 tested, 69% active. AID 488927;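 active means membrane potential signal moved up or down beyond 5 SD of buffer control wells, in both duplicate plates, actives on both sides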;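 further: plate controls were assay buffer wells for no effect and DAMGO maximal-effect wells for full effect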
TRPC4 ctr inh 2: second check of whether TRPC6 modulators also affect mouse TRPC4. shares compounds with TRPC6 inhibitor. HEK293 TRPC4/mu-opioid, membrane potential dye fluorescence; stimulated with maximal-effect DAMGO. inhibition, % at 10 µM. 2,400 tested, 55% active;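 active means drop in membrane potential signal beyond 5 SD of the control wells in both duplicate plates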;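 further: TRPC4 counter screen for TRPC6 hits run under conditions tuned for TRPC6 not TRPC4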
TRPC6 block conf: confirmation of mouse TRPC6 inhibitors. shares compounds with TRPC6 inhibitor. HEK293-TRPC6, membrane potential dye, ACh-evoked depolarization. inhibition, % at 10 µM. 3,300 tested, 43% active;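 active means fluorescence ratio falls more than 5 SD below the full-stimulation control mean, in both duplicate runs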;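 further: integrated fluorescence ratio of peak minus minimum over baseline after agonist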
TRPC6 act conf: mouse TRPC6 activator confirmation | shares compounds with TRPC6 inhibitor | HEK293-TRPC6 membrane potential dye fluorescence, FDSS | activation, % at 10 µM | 2,800 tested, 11% active | AID 488961;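 active means ratio signal rise beyond 5 SD above unstimulated control wells' mean, seen in both duplicate runs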;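 further: plate controls were buffer EC0 wells for no effect and acetylcholine ECmax response for full effect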
An asterisk follows results filed as active; i = inactive; . = no result given.

SMILES	TRPC4 agonist	TRPC4 block	TRPC4 PAM	TRPC6 act	TRPC6 inhibitor	HEK293 MPD ctr-2	HEK293 MPD ctr 2-2	TRPC4 ctr mod	TRPC4 ctr inh 2	TRPC6 block conf	TRPC6 act conf	others
O=C(NCC(=O)N(c1cccc(F)c1)C(C(=O)NC1CCCC1)c1ccco1)c1ccco1 (stereo not given)	i	i	i	i	i	.	.	.	.	.	.
Cc1ccc(SCCC(=O)NCCSCc2ccco2)cc1	i	i	i	i	i	.	.	.	.	.	.
CC(C)C(NC(=O)c1c(F)cccc1F)C(=O)NCC(c1ccccc1)N(C)C (stereo not given)	i	i	i	i	-5.1*	i	i	55%*	58%*	i	.
N=c1c2c(-c3ccccc3)c(-c3ccccc3)n(Cc3ccco3)c2ncn1CCO	i	i	i	i	-6.6*	123%*	i	16%*	80%*	43%*	.
O=C(N/N=C/c1ccccc1)NC1CCCCC1	i	i	i	i	i	.	.	.	.	.	.
O=C(Nc1ccc([N+](=O)[O-])cc1)c1cccc(S(=O)(=O)Nc2cccnc2)c1	i	i	i	i	i	.	.	.	.	.	.
COC(=O)c1ccc(Oc2nc(C)cc(Oc3ccccc3)n2)cc1	i	i	i	i	-7.8*	.	.	.	.	i	i	TRPC4 sel inh 2=i;TRPC4 spec=1.0%*;HEK293 MPD ctr 2-1=i;HEK293 MPD ctr-1=1.6%*
CC(C)C(Sc1nc(-c2ccccc2)cc(-c2ccccc2)c1C#N)C(=O)O (stereo not given)	i	i	i	13*	i	355%*	i	66%*	i	i	126%*
O=[N+]([O-])c1cc(Br)c(Nc2ccccc2)c([N+](=O)[O-])c1	i	i	i	i	i	.	.	.	.	.	.
CN(C)CCNc1nc2sc3c(c2c(=O)n1-c1ccc(F)cc1)CCCCC3	i	i	i	i	-5.8*	i	i	i	50%*	i	i
C=CCNc1nc(NCc2ccccc2)c(C#N)c2c1CN(C)CC2	i	i	i	i	-6.5*	-75%*	i	-21%*	46%*	i	i
CN(C)CCOc1cccc(Cl)c1	i	i	i	i	i	.	.	.	.	.	.
COc1ccc(C)c2sc(N(CCN(C)C)C(=O)c3cccc(N4C(=O)CCC4=O)c3)nc12	68*	i	i	i	-6.4*	i	i	-18%*	44%*	i	i
COc1ccccc1CNC(=O)C1CC2Cn3c(nc4ccccc43)C2N1C (stereo not given)	i	i	i	13*	i	i	i	i	i	i	i
COc1ccc(C(=O)c2c3ccc(C(F)(F)F)cc3[n+]([O-])n2CCCN)cc1	i	i	i	i	-5.7*	i	i	-9.5%*	47%*	48%*	i
COC(=O)/C(C#N)=C/c1c[nH]c2ccccc12	i	i	i	i	i	.	.	.	.	.	.
Cc1ccc2sc(N(CCCN(C)C)C(=O)c3ccc(S(=O)(=O)N4CCc5ccccc5C4)cc3)nc2c1C	i	i	i	i	i	.	.	.	.	.	.
COc1cc(OC)c(OC)cc1CN1CCN(Cc2cccn2C)CC1	i	i	i	i	i	.	.	.	.	.	.
CCOC(=O)N1CCC(N2CCN(CCC(C)C)C(CCO)C2)CC1 (stereo not given)	i	i	i	i	-7.6*	.	.	.	.	64%*	.	TRPC4 sel inh 2=i;TRPC4 spec=9.0%*;HEK293 MPD ctr 2-1=-4.0%*;HEK293 MPD ctr-1=1.5%*
CCCN1C(=S)SC(C)(C)C1/[N+]([O-])=C/c1cccnc1 (stereo not given)	i	i	i	i	i	.	.	.	.	.	.
COCCOC(=O)c1nccnc1C(=O)Nc1ccc(S(=O)(=O)N2CCOCC2)cc1	i	i	i	i	-6.2*	i	i	i	i	i	i
CC1CCN(C(=O)c2ccc3c(c2NCCO)C(=O)c2ccccc2C3=O)CC1	i	i	i	i	-7.7*	-209%*	i	-35%*	76%*	51%*	i
C/C(=N\NC(=O)CSCc1ccc([N+](=O)[O-])cc1)c1ccccc1O	i	i	i	i	i	.	.	.	.	.	.
O=C(CN(C(=O)CNC(=O)c1ccco1)c1ccc2c(c1)OCCO2)NC1CCCC1	i	i	i	i	i	.	.	.	.	.	.
CCOc1ccc(-c2nnc(-c3ccncc3)o2)cc1OCC	i	i	i	i	-5.5*	-173%*	i	-36%*	32%*	i	i
